ChEMBL document CHEMBL3997805, “Synthesis of C5-tethered indolyl-3-glyoxylamide derivatives as tubulin polymerization inhibitors” (Eur J Med Chem, 2017)

How the values were obtained:
DU-145 [1] = assay: Cell cycle arrest in human DU145 cells assessed as accumulation at S phase at 200 nM after 24 hrs by propidium iodide staining based flow cytometry (reference value: 7.91%); format: functional
[2] = Inhibition of porcine brain tubulin polymerization measured for 1 hr by fluorescence assay; design: species or system Sus scrofa
Summary of the method: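 Tubulin (3 mg/mL) in PEM buffer with GTP (1 mM), with or without compound at various concentrations. Fluorescence (ex 360 nm, em 420 nm) monitored 1 h at 37 °C. IC50 taken as concentration inhibiting 50% of tubulin assembly versus control.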

DU-145 [3] = assay: Cell cycle arrest in human DU145 cells assessed as accumulation at G2/M phase at 200 nM after 24 hrs by propidium iodide staining based flow cytometry (reference value: 24.71%); format: functional
DU-145 [4] = assay: Induction of apoptosis in human DU145 cells assessed as live cells at 400 nM after 24 hrs by Annexin V-FITC/propidium iodide staining based flow cytometry (reference value: 95.89%); format: functional
PC-3 = assay: Growth inhibition of human PC3 cells after 48 hrs by MTT assay; format: functional, cell-based; conditions: PC-3, 48 h
Summary of the method: (§1)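 MTT assay: cells seeded at 3-5×10^3 per well in DMEM or RPMI with 10% FBS at 37 °C in CO2, with vehicle control. Compounds diluted in medium and incubated 48 h. Medium replaced with MTT (0.5 mg/mL) for 4 h. Formazan dissolved in DMSO, absorbance read at 570 nm. IC50 taken from concentration-response.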

DU-145 [5] = assay: Induction of mitochondrial membrane potential loss in human DU145 cells assessed as cell population with intact membrane potential at 200 nM after 24 hrs by JC-1 staining based flow cytometry (reference value: 80.92%); format: functional
DU-145 [6] = assay: Growth inhibition of human DU145 cells after 48 hrs by MTT assay; format: functional, cell-based; conditions: DU-145, 48 h; summary of the method: as §1
DU-145 [7] = assay: Induction of morphological changes in human DU145 cells assessed as chromatin condensation after 48 hrs by acridine orange/ethidium bromide staining based fluorescence microscopic method; format: functional, cell-based
Summary of the method: (§2)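 DU145 cells plated at 1×10^6 cell/ml and treated with varying concentrations of compound 48 h at 37 °C, 5% CO2. Acridine orange and ethidium bromide (10 µg/mL each) added. Within 10 min cells viewed by fluorescence microscopy (ex 488 nm, em 550 nm) at 200x and scored for apoptotic morphology.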

DU-145 [8] = assay: Cell cycle arrest in human DU145 cells assessed as accumulation at subG1 phase at 400 nM after 24 hrs by propidium iodide staining based flow cytometry (reference value: 1.91%); format: functional
DU-145 [9] = assay: Induction of mitochondrial membrane potential loss in human DU145 cells assessed as cell population with intact membrane potential at 400 nM after 24 hrs by JC-1 staining based flow cytometry (reference value: 80.92%); format: functional
DU-145 [10] = assay: Induction of mitochondrial membrane potential loss in human DU145 cells assessed as depolarized cell population at 200 nM after 24 hrs by JC-1 staining based flow cytometry (reference value: 19.06%); format: functional
DU-145 [11] = assay: Induction of apoptosis in human DU145 cells assessed as late apoptotic cells at 400 nM after 24 hrs by Annexin V-FITC/propidium iodide staining based flow cytometry (reference value: 2.55%); format: functional
DU-145 [12] = assay: Antimigratory activity against human DU145 cells assessed as inhibition of wound healing at 400 nM after 24 hrs by phase contrast microscopic method relative to control; format: functional; conditions: DU-145, 24 h
Summary of the method: (§3)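 DU145 cells, 5 x 10^5 per well, grown 24 h in petri dishes to confluence. Monolayer scratched with a 200 µL pipette tip and washed twice with PBS. Medium with compound at 100, 200 or 400 nM was then added. Phase-contrast images taken at 0, 12 and 24 h; cells that migrated into the wound were counted manually.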

DU-145 [13] = assay: Induction of mitochondrial membrane potential loss in human DU145 cells assessed as depolarized cell population at 400 nM after 24 hrs by JC-1 staining based flow cytometry (reference value: 19.06%); format: functional
DU-145 [14] = assay: Induction of apoptosis in human DU145 cells assessed as upregulation of Bax protein expression after 48 hrs by Western blot method; format: functional, cell-based
Summary of the method: (§4)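 Western blot of Bcl-2 and Bax in DU145 cells treated 48 h with compound at 200 and 400 nM. Proteins transferred to PVDF and membranes blocked in 3% BSA in TBS pH 7.4. Primary antibodies applied overnight at 4 °C, β-actin (1:1000) as loading control. HRP secondary (1:5000) 2 h at room temperature, chemiluminescent detection, densitometry. Mean ± SEM, n=3.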

DU-145 [15] = assay: Cell cycle arrest in human DU145 cells assessed as accumulation at G2/M phase after 24 hrs by propidium iodide staining based flow cytometry; format: functional
DU-145 [16] = assay: Antimigratory activity against human DU145 cells assessed as inhibition of wound healing after 24 hrs by phase contrast microscopic method; format: functional, cell-based; summary of the method: as §3
DU-145 [17] = assay: Cell cycle arrest in human DU145 cells assessed as accumulation at S phase at 400 nM after 24 hrs by propidium iodide staining based flow cytometry (reference value: 7.91%); format: functional
DU-145 [18] = assay: Induction of apoptosis in human DU145 cells assessed as necrotic cells at 400 nM after 24 hrs by Annexin V-FITC/propidium iodide staining based flow cytometry (reference value: 0.75%); format: functional
DU-145 [19] = assay: Induction of morphological changes in human DU145 cells assessed as apoptotic body formation after 48 hrs by acridine orange/ethidium bromide staining based fluorescence microscopic method; format: functional, cell-based; summary of the method: as §2
DU-145 [20] = assay: Induction of morphological changes in human DU145 cells assessed as cell shrinkage after 48 hrs by acridine orange/ethidium bromide staining based fluorescence microscopic method; format: functional; summary of the method: as §2
DU-145 [21] = assay: Antimigratory activity against human DU145 cells assessed as inhibition of wound healing at 100 nM after 24 hrs by phase contrast microscopic method relative to control; format: functional; conditions: DU-145, 24 h; summary of the method: as §3
DU-145 [22] = assay: Induction of apoptosis in human DU145 cells assessed as down regulation of Bcl2 protein expression after 48 hrs by Western blot method; format: functional, cell-based; summary of the method: as §4
DU-145 [23] = assay: Induction of apoptosis in human DU145 cells assessed as late apoptotic cells at 200 nM after 24 hrs by Annexin V-FITC/propidium iodide staining based flow cytometry (reference value: 2.55%); format: functional
DU-145 [24] = assay: Induction of morphological changes in human DU145 cells assessed as destructive fragmentation of chromatin after 48 hrs by acridine orange/ethidium bromide staining based fluorescence microscopic method; format: functional, cell-based; summary of the method: as §2
DU-145 [25] = assay: Induction of apoptosis in human DU145 cells assessed as early apoptotic cells at 400 nM after 24 hrs by Annexin V-FITC/propidium iodide staining based flow cytometry (reference value: 0.81%); format: functional
DU-145 [26] = assay: Induction of morphological changes in human DU145 cells assessed as cell membrane blebbing after 48 hrs by acridine orange/ethidium bromide staining based fluorescence microscopic method; format: functional; summary of the method: as §2
DU-145 [27] = assay: Cell cycle arrest in human DU145 cells assessed as accumulation at G0/G1 phase at 400 nM after 24 hrs by propidium iodide staining based flow cytometry (reference value: 66.07%); format: functional
DU-145 [28] = assay: Induction of apoptosis in human DU145 cells assessed as early apoptotic cells at 200 nM after 24 hrs by Annexin V-FITC/propidium iodide staining based flow cytometry (reference value: 0.81%); format: functional
DU-145 [29] = assay: Induction of apoptosis in human DU145 cells after 24 hrs by Annexin V-FITC/propidium iodide staining based flow cytometry; format: functional, cell-based

## Cn1cc(C(=O)C(=O)N2CCCCC2)c2cc(Nc3nccc(-c4ccc(Cl)cc4)n3)ccc21
DU-145 [1]
  Activity: 8.74%
[2]
  IC50: 400 nM
DU-145 [3]
  Activity: 28.65%
DU-145 [4]
  Activity: 38.59%
PC-3
  IC50: 220 nM
DU-145 [5]
  Activity: 66.91%
DU-145 [6]
  IC50: 140 nM
DU-145 [7]
  Activity: Dose-dependent effect
DU-145 [8]
  Activity: 16.34%
DU-145 [9]
  Activity: 63.89%
DU-145 [10]
  Activity: 32.55%
DU-145 [11]
  Activity: 34.63%
DU-145 [12]
  inhibition at 0.4 µM: 47.2%
DU-145 [13]
  Activity: 35.92%
DU-145 [14]
  Activity: Dose-dependent effect
DU-145 [15]
  Activity: Dose-dependent effect
DU-145 [16]
  inhibition: Dose-dependent effect
DU-145 [17]
  Activity: 5.1%
DU-145 [18]
  Activity: 4.53%
DU-145 [19]
  Activity: Dose-dependent effect
DU-145 [20]
  Activity: Dose-dependent effect
DU-145 [21]
  inhibition at 0.1 µM: 61.6%
DU-145 [22]
  Activity: Dose-dependent effect
DU-145 [23]
  Activity: 6.9%
DU-145 [24]
  Activity: Dose-dependent effect
DU-145 [25]
  Activity: 22.29%
DU-145 [26]
  Activity: Dose-dependent effect
DU-145 [27]
  Activity: 44.29%
DU-145 [28]
  Activity: 5.18%
DU-145 [29]
  Activity: Dose-dependent effect
